The values that follow come from ChEMBL document CHEMBL2396525, “Synthesis and anti-HCMV activity of 1-[ω-(phenoxy)alkyl]uracil derivatives and analogues thereof” (Bioorg Med Chem, 2013).

Data set [1] relates to Sindbis virus. In words: Antiviral activity against Sindbis virus. It counts as functional, organism-based. The essentials: (§1)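 Confluent HEL, Vero, HeLa or MDCK cell cultures were inoculated with 100 CCID50 of virus alongside varying compound concentrations. Cytopathicity was scored when it reached completion in untreated virus controls. EC50 is the concentration that reduces virus-induced cytopathogenicity by 50%.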

Data set [2] concerns Human betaherpesvirus 5. In words: Antiviral actiivty against Human herpesvirus 5 Davis infected in HEL assessed as reduction of virus-induced plaque formation. Type of data set: functional, organism-based. As to conditions: Human betaherpesvirus 5, Davis. The essentials: (§2)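 HCMV strains AD-169 and Davis were tested on confluent human embryonic lung fibroblast monolayers infected with 100 PFU in the presence of serial compound concentrations. Plaques were counted once formation was complete in untreated infected controls. EC50 is the concentration that cuts plaque formation by 50%.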

The subject of data set [3] is Feline coronavirus. In words: Antiviral activity against Feline coronavirus. It counts as functional, organism-based.
Data set [4] concerns Influenza A virus. In words: Antiviral activity against Influenza virus A virus H3N2. Type of data set: functional, organism-based. In short, it runs like this: (§3)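 The assay was a cell-based cytopathicity inhibition test on confluent monolayers with serial compound dilutions. EC50 was the concentration that reduced virus-induced cytopathicity by 50%.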
For data set [5], the system named is Human alphaherpesvirus 1. In words: Antiviral activity against thymidine kinase deficient acyclovir-resistant Herpes simplex virus type 1 KOS. It counts as functional, organism-based.
In data set [6] the test system is Influenza B virus. In words: Antiviral activity against Influenza B virus. Type of data set: functional, organism-based. In short, it runs like this: as §3
Data set [7] relates to Human betaherpesvirus 5. In words: Antiviral actiivty against Human herpesvirus 5 AD169 infected in HEL assessed as reduction of virus-induced plaque formation. It counts as functional, organism-based. To be noted: Human betaherpesvirus 5, AD169. The essentials: as §2
For data set [8], the system named is Human alphaherpesvirus 3. In words: Antiviral activity against Varicella-zoster virus OKA. Type of data set: functional. As to conditions: strain Oka vaccine. The essentials: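 Confluent cell monolayers were infected with 10 or 100 PFU of VZV in the presence of serial compound dilutions. Plaque formation was recorded once untreated infected controls reached completion. EC50 was the concentration that reduced plaque formation by 50%.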

For data set [9], the system named is Vaccinia virus. In words: Antiviral activity against Vaccinia virus Lederle. It counts as functional, organism-based. To be noted: Orthopoxvirus vaccinia.
Data set [10] concerns Human alphaherpesvirus 2. In words: Antiviral activity against Herpes simplex virus type 2 Lyons. It counts as functional, organism-based. The essentials:
as §1

Data set [11] relates to Human immunodeficiency virus 2. In words: Antiviral activity against HIV2 ROD infected in human CEM cells assessed as inhibition of virus-induced giant cell formation after 4 to 5 days. It counts as functional, organism-based. As to conditions: ISOLATE ROD, CCRF-CEM. In short, it runs like this: (§4)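 CEM cells at about 3 × 10^5 cells/mL were infected with 100 CCID50 of HIV per mL, with compound dilutions present. They were incubated 4–5 days at 37 °C in humidified CO2, and syncytia were scored microscopically. EC50 is the concentration that inhibits giant cell formation by 50%.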

Data set [12] deals with Human immunodeficiency virus 1. In words: Antiviral activity against HIV1 3B infected in human CEM cells assessed as inhibition of virus-induced giant cell formation after 4 to 5 days. It counts as functional, organism-based. As to conditions: CCRF-CEM. In short, it runs like this:
as §4

In data set [13] the test system is Vesicular stomatitis virus. In words: Antiviral activity against Vesicular stomatitis virus. It counts as functional, organism-based.
The test system of data set [14] is Mammalian orthoreovirus 1. In words: Antiviral activity against Reovirus-1. It counts as functional, organism-based. In short, it runs like this: as §1
The subject of data set [15] is Human alphaherpesvirus 1. In words: Antiviral activity against Herpes simplex virus type 1 KOS. It counts as functional, organism-based. The essentials: as §1
Data set [16] has as its system HEL. In words: Cytotoxicity against HEL. As to conditions: human. It counts as cell-based.
Data set [17] has as its system Punta Toro virus. In words: Antiviral activity against Punta Toro virus. Type of data set: functional, organism-based. In short, it runs like this:
as §1

In data set [18] the test system is Human alphaherpesvirus 2. In words: Antiviral activity against Herpes simplex virus type 2 G. To be noted: strain G. Type of data set: functional, organism-based. The essentials:
as §1

Data set [19] relates to Influenza A virus. In words: Antiviral activity against Influenza virus A virus H1N1. It counts as functional, organism-based. In short, it runs like this:
as §3

Data set [20] has as its system Human respirovirus 3. In words: Antiviral activity against Parainfluenza virus 3. It counts as functional, organism-based. In short, it runs like this:
as §1

The subject of data set [21] is Human alphaherpesvirus 3. In words: Antiviral activity against Varicella-zoster virus YS. Type of data set: functional, organism-based. In short, it runs like this:
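VZV was assayed by plaque formation. Confluent cell cultures received 10 or 100 PFU with varying compound concentrations, and plaques were recorded once complete in untreated infected controls. EC50 is the concentration that reduces plaque formation by 50%.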

The subject of data set [22] is Coxsackievirus B4. In words: Antiviral activity against Coxsackie B4 virus. Type of data set: functional, organism-based. In short, it runs like this: as §1
The subject of data set [23] is Respiratory syncytial virus. In words: Antiviral activity against Respiratory syncytial virus Long. It counts as functional, organism-based. In short, it runs like this: as §1
Data set [24] is described as follows: Cytotoxicity against HEL assessed as minimum cytotoxic concentration required to cause microscopically detectable alteration in cell morphology. It counts as cell-based. As to conditions: human, HEL cells.

Calls of active or inactive are those of the source. No cut-off for these calls is given here. Bounds are passed on as bounds.

For the molecule `Cc1cccc(OCCCCCn2ccc(=O)[nH]c2=O)c1`, the outcome in data set [1], in [3], in data set [4], in data set [5], in data set [6] and in data set [8] was inactive. For the same molecule, the result in [9], in data set [10], in data set [11], in [12], in [13] and in data set [14] was inactive. Moreover, the outcome in data set [15], in data set [17], in data set [18], in data set [19], in data set [20] and in data set [21] was inactive. The outcome in data set [22] and in data set [23] was inactive. Moreover, the EC50 was 55 µM in data set [2] and 45 µM in data set [7]. For the same molecule, the CC50 in data set [16] is more than 100 µM. The MCC in data set [24] was more than 100 µM.

On to `O=c1ccn(CCCCCCCCOc2ccc(Br)cc2)c(=O)[nH]1`, for which the result in [1], in data set [3], in data set [4], in data set [5], in data set [6] and in [8] was inactive. Further, the outcome in [9], in data set [10], in data set [11], in data set [12], in data set [13] and in data set [14] was inactive. In addition, the outcome in [15], in data set [17], in data set [18], in data set [19], in data set [20] and in data set [21] was inactive. For the same molecule, the result in data set [22] and in [23] was inactive. Further, the EC50 in data set [2] was 8.9 µM; in data set [7], 12 µM. In addition, the CC50 in data set [16] was more than 100 µM. Moreover, the MCC in [24] is not below 100 µM.

As to `O=c1ccn(CCCCCOc2ccccc2)c(=O)[nH]1`, the outcome in data set [1], in data set [3], in [4], in data set [5], in data set [6] and in [8] was inactive. Further, the result in data set [9], in data set [10], in [11], in [12], in [13] and in data set [14] was inactive. Moreover, the outcome in [15], in [17], in [18], in data set [19], in data set [20] and in data set [21] was inactive. The outcome in [22] and in data set [23] was inactive. Moreover, the EC50 in data set [2] and in [7] was more than 100 µM in each case. For the same molecule, the CC50 in [16] is more than 100 µM. Moreover, the MCC in data set [24] is more than 100 µM.

Regarding `Cc1cn(CCCCCOc2ccc(Br)cc2)c(=O)[nH]c1=O`, the result in [1], in data set [3], in data set [4], in data set [5], in [6] and in [8] was inactive. The result in data set [9], in [10], in [11], in data set [12], in data set [13] and in data set [14] was inactive. In addition, the result in data set [15], in data set [17], in data set [18], in data set [19], in data set [20] and in data set [21] was inactive. Besides, the result in [22] and in [23] was inactive. The results for the EC50 in data set [2] and in [7] were 9 µM and 8.9 µM, respectively. This molecule also showed a CC50 in data set [16] of more than 100 µM. In data set [24], the MCC was 100 µM.

Take `Nc1nc(O)c2ncn(COC(CO)CO)c2n1` [GANCICLOVIR]: the EC50 in data set [2] turned out to be 8.3 µM. The same molecule registered a CC50 in [16] of 200 µM. For the same molecule, the MCC in data set [24] is 394 µM.

As to `O=c1[nH]c(=O)n(CCCCCOc2ccc(Br)cc2)cc1I`, the result in data set [1], in data set [3], in [4], in data set [5], in data set [6] and in data set [8] was inactive. For the same molecule, the outcome in [9], in data set [10], in [11], in data set [12], in data set [13] and in data set [14] was inactive. Also, the outcome in data set [15], in data set [17], in data set [18], in [19], in data set [20] and in data set [21] was inactive. The result in data set [22] and in data set [23] was inactive. Further, the results for the EC50 in data set [2] and in data set [7] were 20 µM and 13 µM, respectively. Further, the CC50 in [16] is more than 100 µM. Also, the MCC in data set [24] was not below 100 µM.

`Nc1ccc(OCCCCCn2ccc(=O)[nH]c2=O)cc1`: the result in data set [1], in data set [3], in [4], in data set [5], in data set [6] and in [8] was inactive. Moreover, the outcome in [9], in [10], in data set [11], in data set [12], in data set [13] and in data set [14] was inactive. Besides, the result in data set [15], in [17], in data set [18], in data set [19], in data set [20] and in data set [21] was inactive. In addition, the outcome in data set [22] and in data set [23] was inactive. In addition, the EC50 in data set [2] and in [7] was 55 µM throughout. Also, the CC50 in data set [16] is more than 100 µM. Also, the MCC in data set [24] was more than 100 µM.

On to `Nc1ccn(C[C@@H](CO)OCP(=O)(O)O)c(=O)n1` [CIDOFOVIR], for which the EC50 in data set [2] came to 1.1 µM; in data set [7], 1.3 µM. Also, it took 161 µM to reach half-maximal cytotoxicity in [16] (CC50). In data set [24], the MCC is 317 µM.

As to `O=c1ccn(CCCOc2ccc(Br)cc2)c(=O)[nH]1`, the outcome in [1], in data set [3], in data set [4], in data set [5], in data set [6] and in [8] was inactive. In addition, the result in data set [9], in data set [10], in data set [11], in data set [12], in data set [13] and in data set [14] was inactive. Further, the outcome in data set [15], in data set [17], in data set [18], in data set [19], in [20] and in data set [21] was inactive. Further, the outcome in [22] and in data set [23] was inactive. The EC50 in data set [2] and in data set [7] was more than 100 µM in each case. Also, the MCC in [24] is more than 100 µM.

The EC50 is the concentration at which the effect is half-maximal. Broadly, the CC50 is the concentration giving 50% cytotoxicity. A high value points to lower toxicity to the cells.
